Source: PubChem BioAssay
ABCB6 inh 2: inhibitors of human ABC transporter ABCB6; 360,000 tested, 0.19% active; Q9NP58; fluorescence ratio to DMSO, % at 10 µM; K562-ABCB6 porphyrin accumulation, flow cytometry, 1 h; stronger effect = lower value; AID 602162;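 active = fluorescence ratio to DMSO below 75%, the collection mean minus 3 SD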;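 note: signal is porphyrin accumulated inside mitochondria; lower ratio means ABCB6 inhibition with less porphyrin fluorescence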
Target sequence (Q9NP58 whole entry, looked up): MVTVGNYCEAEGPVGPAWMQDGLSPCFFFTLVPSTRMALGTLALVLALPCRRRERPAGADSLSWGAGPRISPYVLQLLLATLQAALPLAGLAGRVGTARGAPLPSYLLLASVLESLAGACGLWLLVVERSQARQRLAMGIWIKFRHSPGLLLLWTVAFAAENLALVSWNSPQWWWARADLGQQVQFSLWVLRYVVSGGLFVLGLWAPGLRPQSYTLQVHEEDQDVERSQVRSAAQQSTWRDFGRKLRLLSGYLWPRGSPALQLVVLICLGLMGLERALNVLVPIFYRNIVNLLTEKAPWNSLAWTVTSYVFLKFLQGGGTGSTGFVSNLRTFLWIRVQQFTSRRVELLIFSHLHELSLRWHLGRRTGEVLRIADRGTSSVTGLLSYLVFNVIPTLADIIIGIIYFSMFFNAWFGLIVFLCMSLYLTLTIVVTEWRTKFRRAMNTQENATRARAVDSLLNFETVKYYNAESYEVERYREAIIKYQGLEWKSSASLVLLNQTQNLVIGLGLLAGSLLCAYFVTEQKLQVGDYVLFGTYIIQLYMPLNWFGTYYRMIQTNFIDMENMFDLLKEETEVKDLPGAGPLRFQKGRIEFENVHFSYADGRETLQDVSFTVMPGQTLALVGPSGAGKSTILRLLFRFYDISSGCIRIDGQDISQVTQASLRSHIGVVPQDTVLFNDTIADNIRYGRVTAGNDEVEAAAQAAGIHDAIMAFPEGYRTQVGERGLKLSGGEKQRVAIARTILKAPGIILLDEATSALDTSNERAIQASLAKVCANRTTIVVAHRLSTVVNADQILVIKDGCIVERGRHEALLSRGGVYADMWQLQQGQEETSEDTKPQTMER
STAT3 act: activators of IL-6 induced STAT3 signaling; U3A cells, IL-6 STAT3-luciferase reporter, luminescence; 100% = signal with IL-6 EC80 alone; 190,000 tested, 0.91% active; activation (% of control), % at 5.6 µM;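 active = activation above the screen-wide mean of compound activation plus 3 SD, cut at about 130% in these data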
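Test system: Human STAT1-deficient U3A cells with stable STAT3-luciferase reporter | Also added: Interleukin-6, 33 ng/mL | Timing: Compound pre-incubation 1 h before IL-6, then 6 h stimulation at 37 °C | Technique: Luciferase reporter luminescence | Read-out: Percent of IL-6-only median luminescence | Benchmarks: IL-6-only wells as 100% reference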
AHR activator: activators of human aryl hydrocarbon receptor; activation, % at 5 µM; 320,000 tested, 2.5% active; AID 2796; P35869; AHR-responsive luciferase reporter cells, luminescence; in the data active = activation above about 47%
GAA850 FXN act: activators of GAA850 frataxin (FXN) promoter | activation, % at 6 µM | HEK293 lucGAA850 FXN promoter luciferase reporter, 24 h; percent of 10 µM SAHA response | AID 540364 | 360,000 tested, 0.56% active;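 active = activation above the average of all compounds screened plus 3 SD, cutoff fixed separately per campaign, cut at about 7.5% in these data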
Each line names hits and unclear results; the compound was inactive in the other large screens. An excerpt weighted towards active compounds, which were near 3.3% of everything screened.

Cc1ccc(N2C(=O)c3ccccc3C2C(=O)c2cc(C)ccc2O)cc1 (stereo not drawn)	none
CC(C)(C)CC(=O)Nc1cc(S(=O)(=O)N2CCOCC2)ccc1N1CCCC1	none (no result: STAT3 act)
COc1ccc(N=Nc2[nH]c3ccc(C)cc3c2O)cc1	AHR activator 68.8
CC(C)(C)c1ccc(/C=N/Nc2ccc(C(=O)O)cc2)cc1	none
CCn1cc(C(=O)N2CCn3c(nc4ccccc43)C2)c(=O)c2ccc(C)nc21	GAA850 FXN act 16
Cc1cc(NC(=O)c2cc([N+](=O)[O-])cc([N+](=O)[O-])c2C)no1	none
CCCCNC1=CC(=O)C(=O)c2ccccc21	AHR activator 52.5
COc1ccc(S(=O)(=O)Nc2ccccc2N2CCOCC2)cc1[N+](=O)[O-]	none (no result: STAT3 act)
O=C(Nc1ccc2nc(-c3cccnc3)[nH]c2c1)c1ccccc1F	none
O=C(/C=C(/c1ccc(Cl)cc1)n1cncn1)c1ccccc1	AHR activator 64.5
COc1cc(-c2nc(-c3ccccc3)c(-c3cccs3)[nH]2)cc(OC)c1OC	AHR activator 70.1
c1ccc(-c2cc(-c3nnco3)c3ccccc3n2)nc1	AHR activator 62.0
Brc1ccc(-c2nnc(-c3cccnc3)c3conc23)cc1	STAT3 act 134 (no result: ABCB6 inh 2, GAA850 FXN act)
O=C(NC1(C(=O)NC2CCCC2)CCCCC1)c1ccc2c(c1)OCO2	ABCB6 inh 2 69.0
Cn1c(NCc2cccs2)nc2ccccc21	AHR activator 48.7
COc1ccccc1NC(=O)Nc1cc(NC(=O)Nc2ccccc2OC)c(C)nc1C	AHR activator 49.1
Cc1cc(-c2nc3ccccc3s2)ccc1N	none (no result: STAT3 act, AHR activator)
O=[N+]([O-])c1ccc(N/N=C/c2ccc[nH]2)cc1	AHR activator 61
COc1ccc(Cl)cc1NC(=O)C/C(C)=N/NC(=O)c1ccc(O)cc1	none (no result: STAT3 act, AHR activator)
Cc1ccc(C)c(C(=O)COc2ccc(C)nc2[N+](=O)[O-])c1	none
COc1cc(C(C)=O)ccc1Oc1ncccn1	none (no result: STAT3 act)
CC(C)(C)CC(=O)Nc1cccc(-c2cn3cccnc3n2)c1	AHR activator 48
CCOc1cc(CNCc2ccncc2)cc(Br)c1OCc1ccccc1F	none (no result: ABCB6 inh 2)
CC1=C(C(=O)N(C)C)CC(CC(=O)NCCCN(C)C)C(=O)N1CCCN1CCCC1=O (stereo not drawn)	none (no result: STAT3 act, AHR activator, GAA850 FXN act)
CC(NC(=O)c1ccc([N+](=O)[O-])o1)C1CC2CCC1C2 (stereo not drawn)	none (no result: STAT3 act)
COc1ccccc1CNC(=O)COC(=O)Cn1cnc2ccccc21	none
O=C(Nc1ccc(Cl)cc1)Nc1ccc2c(c1)OCO2	AHR activator 58.7 (no result: STAT3 act)
COC(=O)c1ccc2nc(Nc3nc4ccc(F)cc4s3)sc2c1	none
O=C1NC(=S)N(C(=O)c2ccc(F)cc2)/C1=C/c1cccnc1	ABCB6 inh 2 15 (no result: STAT3 act)
CN(C)S(=O)(=O)N1CCN(c2cccc(Cl)c2)CC1	none
COCCN(C(=O)CSc1nnc(-c2ccccc2C)n1C)c1c(N)n(Cc2ccccc2)c(=O)[nH]c1=O	none
O=C(Nc1nc2ccccc2[nH]1)C1CCC1	none
CCc1ccc(OCC(=O)NC(=S)Nc2ccc(C(C)=O)cc2)c(Br)c1	AHR activator 75.9
N=c1n(CC(=O)c2ccc(Br)s2)c2ccccc2n1Cc1ccccc1	AHR activator 71 (no result: STAT3 act)
O=C1Nc2ccc(Cl)cc2C(=O)C1(F)c1ccccc1 (stereo not drawn)	none (no result: STAT3 act)
Cc1ccc(S(=O)(=O)N2c3ccccc3NC(=O)C2CC(=O)Nc2ccccc2)cc1 (stereo not drawn)	AHR activator 64
CC(C)C(N)c1csc(Nc2ccc(C(F)(F)F)cn2)n1 (stereo not drawn)	none (no result: STAT3 act, AHR activator)
COc1ccc(N/N=C(\C=N\O)C(=O)c2ccc(OC)cc2)cc1	AHR activator 48
Cc1ccc(N=Nc2c(N)nn3c(N)c(C#N)c(C)nc23)cc1	AHR activator 75.1
CN1CCN(C2=Nc3cc(Cl)ccc3Nc3ccccc32)CC1	none
COc1ccc(-c2ccc(=O)n(Cc3ccc([N+](=O)[O-])cc3)n2)cc1	STAT3 act 133.7
CCOc1cc(/C=N\Nc2ncc(F)c(N3CCOCC3)n2)ccc1Oc1nc(Cl)ncc1F	none (no result: STAT3 act)
O=C(N/N=C/c1c[nH]c2ccccc12)c1sc2ccccc2c1Cl	AHR activator 50.0
Fc1ccc(-c2nc3c(Cl)cc(C(F)(F)F)cn3c2Cl)cc1	STAT3 act 134.3
CCOC(=O)c1c(-c2ccc(C)o2)csc1NC(=O)COC(=O)c1cccs1	none
Cc1c(C(=O)NCc2ccccn2)oc2ccccc12	AHR activator 59.5
Cn1nc([N+](=O)[O-])c(C(C#N)c2nc3ccccc3n2C)c(Cl)c1=O (stereo not drawn)	AHR activator 74
O=C(Nc1cccc2ccccc12)OCc1cncs1	AHR activator 57
